The target in test [1] is T1, D(1A) dopamine receptor (Homo sapiens, UniProt P21728). Briefly: Displacement of [3H]SCH23390 from dopamine D1 receptor expressed in human HEK293 cells at 10 uM by liquid scintillation counter. The test is classed as cell-based.
Test [2] has as its target T2, D(2) dopamine receptor (Homo sapiens, UniProt P14416). Briefly: Displacement of [3H]spiperone from dopamine D2 receptor expressed in human HEK293 cells by liquid scintillation counter. The format is cell-based. A digest of the protocol: (§1)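 Stably transfected HEK293 membranes, 15 µg per tube, in duplicate. Competed against [3H]spiperone with increasing compound concentrations from 1 nM. Buffer 50 mM Tris, 4 mM MgCl2, pH 7.4; 30 °C for 50 min. Unlabelled spiperone defined nonspecific binding. Stopped by rapid GF/B filtration and washing with cold 50 mM Tris/5 mM EDTA.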
(Displacement assays read how much labelled ligand stays bound in the presence of the test substance.)

The next test deals with D(3) dopamine receptor (Homo sapiens, UniProt P35462). The experiment in a line: Displacement of [3H]spiperone from dopamine D3 receptor expressed in human HEK293 cells by liquid scintillation counter. The test is classed as cell-based. An outline of the steps:
as §1

The target in test [3] is T1, D(1A) dopamine receptor. Briefly: Displacement of [3H]SCH23390 from dopamine D1 receptor expressed in human HEK293 cells by liquid scintillation counter. The format is cell-based. A digest of the protocol: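 Membranes from stably transfected HEK293 cells, 15 µg per tube, in duplicate. Incubated with [3H]SCH23390 and increasing compound concentrations from 1 nM. Buffer 50 mM Tris, 4 mM MgCl2, pH 7.4; 50 min at 30 °C. Nonspecific binding with unlabelled SCH23390. Reaction started by adding membranes and stopped by GF/B filtration.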

For test [4], the target named is T2, D(2) dopamine receptor. Briefly: Displacement of [3H]spiperone from dopamine D2 receptor expressed in human HEK293 cells at 10 uM by liquid scintillation counter. The test is classed as cell-based.
Test [5] has as its target T3, 5-hydroxytryptamine receptor 1A (Homo sapiens, UniProt P08908).
T3 sequence (P08908 whole entry): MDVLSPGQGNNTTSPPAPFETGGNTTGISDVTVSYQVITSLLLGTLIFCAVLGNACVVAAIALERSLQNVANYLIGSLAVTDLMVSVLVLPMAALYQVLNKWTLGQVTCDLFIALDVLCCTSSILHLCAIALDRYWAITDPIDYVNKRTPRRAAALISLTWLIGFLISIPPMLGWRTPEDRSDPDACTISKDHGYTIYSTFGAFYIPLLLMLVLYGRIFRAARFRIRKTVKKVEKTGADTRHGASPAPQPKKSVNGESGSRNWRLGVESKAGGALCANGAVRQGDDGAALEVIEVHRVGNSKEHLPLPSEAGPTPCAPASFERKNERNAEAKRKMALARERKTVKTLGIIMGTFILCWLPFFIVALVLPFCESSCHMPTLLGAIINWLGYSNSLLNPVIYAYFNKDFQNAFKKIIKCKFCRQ
Briefly: Displacement of [3H]8-OH-DPAT from 5-HT1A receptor expressed in CHO cells by liquid scintillation counter. The test is classed as cell-based. A digest of the protocol: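 CHO cell membrane homogenates, 15 µg per tube, in duplicate tubes. Test compound at increasing concentrations from 1 nM with 0.7 nM [3H]8-OH-DPAT. Buffer 50 mM Tris, 4 mM MgCl2, pH 7.4. Incubated 50 min at 30 °C. Nonspecific binding defined with WAY100635. Stopped by GF/B filtration and cold Tris/EDTA wash.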

Test [6] has as its target 5-hydroxytryptamine receptor 2A (Homo sapiens, UniProt P28223). Briefly: Displacement of [3H]Ketanserin from 5-HT2A receptor expressed in CHO cells by liquid scintillation counter. The format is cell-based. An outline of the steps: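 Duplicate incubations of CHO membranes (15 µg per tube) with [3H]Ketanserin and a rising compound series starting at 1 nM. Run in 50 mM Tris, 4 mM MgCl2, pH 7.4, at 30 °C for 50 min. Unlabelled ketanserin gave nonspecific binding. Bound counts retained on GF/B filters after cold-buffer washing.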

The nature of test [7]: Selectivity ratio of Ki for 5-HT1A receptor to Ki for dopamine D3 receptor.
A short description of test [8]: Selectivity ratio of Ki for 5-HT2A receptor to Ki for 5-HT1A receptor.

Each structure is given as a SMILES string.

Sequence of D(3) dopamine receptor (P35462 whole entry): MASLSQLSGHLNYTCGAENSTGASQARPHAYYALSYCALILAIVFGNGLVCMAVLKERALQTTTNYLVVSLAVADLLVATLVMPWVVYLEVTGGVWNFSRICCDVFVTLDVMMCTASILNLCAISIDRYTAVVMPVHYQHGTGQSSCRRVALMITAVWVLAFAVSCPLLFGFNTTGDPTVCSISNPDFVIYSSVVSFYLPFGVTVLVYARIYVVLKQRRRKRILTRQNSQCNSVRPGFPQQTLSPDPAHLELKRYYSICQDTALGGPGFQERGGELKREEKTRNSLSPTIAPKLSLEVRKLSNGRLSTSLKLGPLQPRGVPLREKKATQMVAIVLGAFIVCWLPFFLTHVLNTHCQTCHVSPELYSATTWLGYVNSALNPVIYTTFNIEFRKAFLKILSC
Sequence of 5-hydroxytryptamine receptor 2A (P28223 whole entry): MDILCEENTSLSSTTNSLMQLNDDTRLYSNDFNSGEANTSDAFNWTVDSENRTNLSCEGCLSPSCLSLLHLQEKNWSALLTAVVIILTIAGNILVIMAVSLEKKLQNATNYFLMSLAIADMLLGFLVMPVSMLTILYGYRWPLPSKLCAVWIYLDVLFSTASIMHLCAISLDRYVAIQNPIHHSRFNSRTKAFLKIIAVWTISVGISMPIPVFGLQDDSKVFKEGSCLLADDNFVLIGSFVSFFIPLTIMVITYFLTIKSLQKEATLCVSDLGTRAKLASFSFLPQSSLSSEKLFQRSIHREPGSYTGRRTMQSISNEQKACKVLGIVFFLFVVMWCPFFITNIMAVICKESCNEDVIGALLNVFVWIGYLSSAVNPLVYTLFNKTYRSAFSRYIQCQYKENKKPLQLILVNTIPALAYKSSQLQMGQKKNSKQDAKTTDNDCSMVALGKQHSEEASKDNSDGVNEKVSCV
T2 sequence (P14416 whole entry): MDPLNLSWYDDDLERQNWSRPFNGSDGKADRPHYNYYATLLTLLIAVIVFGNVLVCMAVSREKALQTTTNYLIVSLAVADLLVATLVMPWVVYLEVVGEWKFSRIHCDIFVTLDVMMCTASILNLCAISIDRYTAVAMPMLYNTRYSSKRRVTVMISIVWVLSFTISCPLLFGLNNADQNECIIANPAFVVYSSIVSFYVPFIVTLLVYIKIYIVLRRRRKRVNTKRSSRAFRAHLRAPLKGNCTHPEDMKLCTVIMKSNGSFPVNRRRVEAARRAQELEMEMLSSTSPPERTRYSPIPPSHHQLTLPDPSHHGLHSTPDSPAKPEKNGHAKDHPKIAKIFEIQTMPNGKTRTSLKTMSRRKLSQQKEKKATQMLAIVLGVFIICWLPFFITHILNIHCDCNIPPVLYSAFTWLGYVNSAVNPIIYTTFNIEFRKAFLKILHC
T1 sequence (P21728 whole entry): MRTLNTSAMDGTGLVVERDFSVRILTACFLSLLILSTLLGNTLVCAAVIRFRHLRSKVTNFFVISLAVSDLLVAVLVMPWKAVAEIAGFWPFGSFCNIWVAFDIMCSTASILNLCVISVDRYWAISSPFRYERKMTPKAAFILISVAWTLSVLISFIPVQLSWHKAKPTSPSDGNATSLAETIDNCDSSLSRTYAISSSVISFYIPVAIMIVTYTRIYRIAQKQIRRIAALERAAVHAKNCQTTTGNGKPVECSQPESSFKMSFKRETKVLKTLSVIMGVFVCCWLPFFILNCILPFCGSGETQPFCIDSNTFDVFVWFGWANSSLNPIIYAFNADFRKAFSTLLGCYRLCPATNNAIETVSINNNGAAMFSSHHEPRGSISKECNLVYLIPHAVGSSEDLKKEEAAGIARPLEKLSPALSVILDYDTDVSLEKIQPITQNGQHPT

What is called inhibition is the drop in the measured response relative to a control, in per cent. A low value points to little suppression. The term Ki denotes a measure of affinity in units of concentration, obtained from inhibition or displacement. Higher therefore signals a looser hold on the target. In turn, `CCCN1CCc2cccc3c2[C@@H]1Cc1cccc(OCc2cn(CCCCN4CCN(c5ccccc5OC)CC4)nn2)c1-3` yielded an inhibition on D(1A) dopamine receptor [1] of 66%. For the same compound, the Ki at D(2) dopamine receptor [2] is 0.293 µM; on D(3) dopamine receptor, 0.008 µM.
On to `CCCN1CCc2cccc3c2[C@H]1Cc1cccc(OCc2cn(CCCCN4CCN(c5ccccc5OC)CC4)nn2)c1-3`, for which the Ki was 1.6 µM at D(1A) dopamine receptor [3], 0.616 µM at D(2) dopamine receptor [2] and 0.00918 µM on D(3) dopamine receptor.
Take `CCCN1CCc2cccc3c2[C@@H]1Cc1cccc(OCCCn2cc(CCN4CCN(c5ccccc5OC)CC4)nn2)c1-3`: the inhibition at D(1A) dopamine receptor [1] worked out at 68%. Further, the Ki was found to be 0.6 µM on D(2) dopamine receptor [2] and 0.00182 µM on D(3) dopamine receptor.
The corresponding values for `CCCN1CCc2cccc3c2[C@H]1Cc1cccc(OCCCn2cc(CCN4CCN(c5ccccc5OC)CC4)nn2)c1-3` are 54%, 0.77 µM and 0.0077 µM.
For the compound `CCCN1CCc2cccc3c2[C@@H]1Cc1cccc(OCCCCN2CCN(c4ccccc4OC)CC2)c1-3`, the Ki is 1.17 µM on D(1A) dopamine receptor [3], 0.174 µM on D(2) dopamine receptor [2] and 0.189 µM at D(3) dopamine receptor.
With `CCCN1CCc2cccc3c2[C@H]1Cc1cccc(OCCCCN2CCN(c4ccccc4OC)CC2)c1-3`, the Ki on D(1A) dopamine receptor [3] was 1.31 µM; at D(2) dopamine receptor [2], 0.141 µM; at D(3) dopamine receptor, 0.0234 µM.
`C#CCOc1cccc2c1-c1cccc3c1C(C2)N(CCC)CC3` (racemic): at D(2) dopamine receptor [4], the inhibition worked out at 28%. This compound had a Ki on D(3) dopamine receptor of 2.4 µM.
Compound `CCCN1CCc2cccc3c2C1Cc1cccc(OCc2cn(CCCN4CCN(c5ccccc5OC)CC4)nn2)c1-3` (racemic) returned an inhibition at D(1A) dopamine receptor [1] of 67%. In addition, the Ki amounted to 1.2 µM on D(2) dopamine receptor [2] and 0.021 µM at D(3) dopamine receptor.
Regarding `CCCN1CCc2cccc3c2C1Cc1cccc(OCc2cn(CCCN4CCN(c5cccc(Cl)c5Cl)CC4)nn2)c1-3` (racemic), the Ki at D(1A) dopamine receptor [3] was 2.01 µM; at D(3) dopamine receptor it was 0.035 µM. At D(2) dopamine receptor [4], the inhibition amounted to 40.5%.
As to `CCCN1CCc2cccc3c2C1Cc1cccc(OCc2cn(CCCN4CCN(c5ccccc5)CC4)nn2)c1-3` (racemic), the inhibition at D(1A) dopamine receptor [1] came out at 63%; at D(2) dopamine receptor [4], 6%. The same compound returned a Ki at D(3) dopamine receptor of 0.191 µM.
With `CCCN1CCc2cccc3c2C1Cc1cccc(OCc2cn(CCCN4CCN(c5ncccn5)CC4)nn2)c1-3` (racemic), the values for the inhibition at D(1A) dopamine receptor [1] and on D(2) dopamine receptor [4] were 32% and 13%, respectively. At D(3) dopamine receptor, this compound registered a Ki of 0.539 µM.
The corresponding values for `CCCN1CCc2cccc3c2C1Cc1cccc(OCc2cn(CCN4CCN(c5ccccc5OC)CC4)nn2)c1-3` (racemic) are 35%, 19% and 0.044 µM.
As for `CCCN1CCc2cccc3c2C1Cc1cccc(OCc2cn(CCCCN4CCN(c5ccccc5OC)CC4)nn2)c1-3` (racemic), the Ki is 2.7 µM on D(1A) dopamine receptor [3]; 0.00968 µM in test [5]; 0.174 µM in test [6]; 0.661 µM on D(2) dopamine receptor [2]; 0.00267 µM on D(3) dopamine receptor. Also, the Ratio stood at 3.6 in test [7] and 18 in test [8].
Regarding `CCCN1CCc2cccc3c2C1Cc1cccc(OCCCn2cc(CCCCN4CCN(c5ccccc5OC)CC4)nn2)c1-3` (racemic), the Ki on D(1A) dopamine receptor [3] was determined as 1.9 µM; on D(2) dopamine receptor [2], 0.206 µM; at D(3) dopamine receptor, 0.00814 µM.
For the compound `CCCN1CCc2cccc3c2C1Cc1cccc(OCCCn2cc(CCCN4CCN(c5ccccc5OC)CC4)nn2)c1-3` (racemic), the inhibition worked out at 14% on D(1A) dopamine receptor [1] and 18% on D(2) dopamine receptor [4]. The compound further displayed a Ki at D(3) dopamine receptor of 0.00816 µM.
For the compound `CCCN1CCc2cccc3c2C1Cc1cccc(OCCCn2cc(CCN4CCN(c5ccccc5OC)CC4)nn2)c1-3` (racemic), the inhibition on D(1A) dopamine receptor [1] amounted to 64%. Also, the Ki in test [5] was 0.00759 µM; in test [6], 0.245 µM; on D(2) dopamine receptor [2] it was 7.38 µM; on D(3) dopamine receptor it was 0.00114 µM. In addition, the Ratio in test [7] turned out to be 6.6; in test [8], 32.
Turning to `CCCN1CCc2cccc3c2C1Cc1cccc(OCCCn2cc(CN4CCN(c5ccccc5OC)CC4)nn2)c1-3` (racemic), the inhibition at D(1A) dopamine receptor [1] amounted to 42%; at D(2) dopamine receptor [4], 51%. Also, the Ki on D(3) dopamine receptor is 0.281 µM.
In the case of `CCCN1CCc2cccc3c2C1Cc1cccc(OCCCNCCCO)c1-3` (racemic), the inhibition at D(1A) dopamine receptor [1] turned out to be 44%; at D(2) dopamine receptor [4], 9%. The same compound registered a Ki at D(3) dopamine receptor of 4.51 µM.
On to `CCCN1CCc2cccc3c2C1Cc1cccc(OCCCCN2CCN(c4ccccc4OC)CC2)c1-3` (racemic), for which the Ki on D(1A) dopamine receptor [3] stood at 0.735 µM; in [5], 0.058 µM; in test [6], 100 µM; at D(2) dopamine receptor [2], 0.088 µM; at D(3) dopamine receptor it was 0.0199 µM.
For the compound `CCCN1CCc2cccc3c2C1Cc1cccc(OCCCN(CCCN2CCN(c4ccccc4OC)CC2)S(C)(=O)=O)c1-3` (racemic), the Ki at D(1A) dopamine receptor [3] is 0.91 µM; on D(2) dopamine receptor [2], 0.399 µM; at D(3) dopamine receptor, 0.102 µM.

The values above are taken from ChEMBL document CHEMBL1681760, “Further SAR study on 11-O-substituted aporphine analogues: identification of highly potent dopamine D3 receptor ligands” (Bioorg Med Chem, 2011).
